Measured values: publication PMC8006165 (ACS Central Science, 2021)
Values joined by “and” are separate entries in the source; they are usually repeats but may differ in a detail not shown here. Equal entries are not always repeated.

Assays:
[1] = target: Salmonella enterica YihS (SQ-SF isomerase), as measured by SEC-MALS (Salmonella enterica) (UniProt Q8ZKT7); assay: SEC-MALS
EcYihV [2] = target: T1, EcYihV (Escherichia coli, UniProt P32143); assay: SFP production, HPLC-MS/MS; format: biochemical; details: substrate inhibition; 1.0 mM ATP; pH 7.5, 5 mM MgCl2, 30 °C; no additive
T1 sequence (P32143 1-298): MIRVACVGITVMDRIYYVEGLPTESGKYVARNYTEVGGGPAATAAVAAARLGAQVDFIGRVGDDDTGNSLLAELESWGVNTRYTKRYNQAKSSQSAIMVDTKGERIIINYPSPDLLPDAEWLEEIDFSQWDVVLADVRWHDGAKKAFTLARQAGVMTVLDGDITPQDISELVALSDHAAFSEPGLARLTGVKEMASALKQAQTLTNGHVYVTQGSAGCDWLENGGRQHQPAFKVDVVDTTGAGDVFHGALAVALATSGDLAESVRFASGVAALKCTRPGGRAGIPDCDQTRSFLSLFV
In short: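 Recombinant E. coli YihV (36.6 nM) phosphorylating chemically synthesized sulfofructose (SF) to SFP. […] SFP formation was quantified by HPLC-MS/MS on a ZIC-HILIC column. Rates across SF concentrations were fitted to a substrate inhibition kinetic model.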

SeYihT = target: T2, SeYihT (Salmonella enterica, UniProt Q9L7R9); assay: X-ray structure, in-crystal cleavage of SFP; format: binding; details: covalent Schiff base with Lys193
T2 sequence (Q9L7R9 1-292): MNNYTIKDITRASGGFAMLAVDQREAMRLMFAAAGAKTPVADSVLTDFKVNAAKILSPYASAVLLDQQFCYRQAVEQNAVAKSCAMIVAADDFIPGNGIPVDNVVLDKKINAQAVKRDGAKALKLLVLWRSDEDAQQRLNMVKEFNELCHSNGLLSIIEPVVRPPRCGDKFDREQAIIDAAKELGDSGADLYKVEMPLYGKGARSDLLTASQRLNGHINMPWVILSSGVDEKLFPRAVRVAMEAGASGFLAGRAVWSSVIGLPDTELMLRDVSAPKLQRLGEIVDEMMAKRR

EcYihV [3] = target: T1, EcYihV; assay: X-ray structure of cocrystal; format: binding; details: with Mg; open and closed subunits
EcYihV [4] = target: T1, EcYihV; assay: effect of additive on SF phosphorylation, HPLC-MS/MS; format: biochemical; details: 1.0 mM ATP, varied SF, pH 7.5, 30 °C, activator
SEC-MALS = target: the molecule itself; assay: SEC-MALS
purified protein [5] = substrate: O=C(COP(=O)(O)O)[C@@H](O)[C@H](O)[C@H](O)CS(=O)(=O)O; assay: purified protein; details: SFP to SLA and DHAP
purified protein [6] = substrate: Nc1ncnc2c1ncn2[C@@H]1O[C@H](COP(=O)(O)OP(=O)(O)OP(=O)(O)O)[C@@H](O)[C@H]1O; assay: purified protein; details: 1.0 mM SF, 25 mM BTP pH 7.5, 25 mM KCl, 5 mM MgCl2, 30 °C

Molecule: Salmonella enterica YihS (SQ-SF isomerase), as measured by SEC-MALS (from UniProt Q8ZKT7 2-413) (enzyme)
- stoichiometry N [1]: 6

Molecule: O=S(=O)(O)C[C@H]1OC(O)(CO)[C@@H](O)[C@@H]1O (some centres unmarked) [SF, 6-deoxy-6-sulfofructose]
- KI (EcYihV [2]): 8.5 ± 2.8 mM

Molecule: O=C(CO)COP(=O)(O)O [DHAP]
- X-ray structure, in-crystal cleavage of SFP (SeYihT): a new Schiff base formed with a DHAP molecule could be modeled

Molecule: Nc1ncnc2c1ncn2[C@@H]1O[C@H](COP(=O)(O)OP(=O)(O)NP(=O)(O)O)[C@@H](O)[C@H]1O [AMPPNP]
- X-ray structure of cocrystal (EcYihV [3]): AMPPNP resulted in the EcYihV·AMPPNP·Mg complex showing a surface-accessible nucleotide binding site

Molecule: O=P(O)(O)OC[C@H]1OC(O)(COP(=O)(O)O)[C@@H](O)[C@@H]1O (some centres unmarked) [FBP]
- effect of additive on SF phosphorylation, HPLC-MS/MS (EcYihV [4]; 10 mM FBP): by F6P, FBP, PEP, and citrate (through effects on kcat/KM)

Molecule: C=C(OP(=O)(O)O)C(=O)O [PEP]
- effect of additive on SF phosphorylation, HPLC-MS/MS (EcYihV [4]; 10 mM PEP): by F6P, FBP, PEP, and citrate (through effects on kcat/KM)

B1: Salmonella enterica YihT (sulfofructose-1-phosphate aldolase) (enzyme, UniProt Q9L7R9 1-292, looked up)
chain: MNNYTIKDITRASGGFAMLAVDQREAMRLMFAAAGAKTPVADSVLTDFKVNAAKILSPYASAVLLDQQFCYRQAVEQNAVAKSCAMIVAADDFIPGNGIPVDNVVLDKKINAQAVKRDGAKALKLLVLWRSDEDAQQRLNMVKEFNELCHSNGLLSIIEPVVRPPRCGDKFDREQAIIDAAKELGDSGADLYKVEMPLYGKGARSDLLTASQRLNGHINMPWVILSSGVDEKLFPRAVRVAMEAGASGFLAGRAVWSSVIGLPDTELMLRDVSAPKLQRLGEIVDEMMAKRR
- stoichiometry N (SEC-MALS): 4
- Km (purified protein [5]): 3570 ± 420 µM
- kcat (purified protein [5]): 47.7 ± 2.4 s⁻¹

B2: E. coli YihV (sulfofructose kinase) (enzyme, UniProt P32143 1-298, looked up)
chain: MIRVACVGITVMDRIYYVEGLPTESGKYVARNYTEVGGGPAATAAVAAARLGAQVDFIGRVGDDDTGNSLLAELESWGVNTRYTKRYNQAKSSQSAIMVDTKGERIIINYPSPDLLPDAEWLEEIDFSQWDVVLADVRWHDGAKKAFTLARQAGVMTVLDGDITPQDISELVALSDHAAFSEPGLARLTGVKEMASALKQAQTLTNGHVYVTQGSAGCDWLENGGRQHQPAFKVDVVDTTGAGDVFHGALAVALATSGDLAESVRFASGVAALKCTRPGGRAGIPDCDQTRSFLSLFV
- stoichiometry N (SEC-MALS): 2 and 4
- Km (purified protein [6]): 1000 ± 200 µM
- kcat (purified protein [6]): 3.1 s⁻¹
- kcat/Km (purified protein [6]): 3200 M⁻¹ s⁻¹

B3: E. coli YihT (sulfofructose-1-phosphate aldolase) (enzyme, UniProt P32141 1-292, looked up)
chain: MNKYTINDITRASGGFAMLAVDQREAMRMMFAAAGAPAPVADSVLTDFKVNAAKALSPYASAILVDQQFCYRQVVEQNAIAKSCAMIVAADEFIPGNGIPVDSVVIDRKINPLQIKQDGGKALKLLVLWRSDEDAQQRLDMVKEFNELCHSHGLVSIIEPVVRPPRRGDKFDREQAIIDAAKELGDSGADLYKVEMPLYGKGPQQELLCASQRLNDHINMPWVILSSGVDEKLFPRAVRVAMTAGASGFLAGRAVWASVVGLPDNELMLRDVCAPKLQQLGDIVDEMMAKRR
- stoichiometry N (SEC-MALS): 4
